# Sampled rows, rich in hits. Any-hit rate of the full collection: about 2.8%.
# PGE2 EP2 inh = human EP2 receptor antagonists, primary screen, TR-FRET cAMP, C6 glioma cells | Prostaglandin E2 receptor EP2 subtype (Homo sapiens), P43116 | C6 glioma cells expressing human EP2; cells stimulated with saturating PGE2 | inhibition, % at 25 µM | hit rate 0.52% among 260,000 | AID 1422, 2008;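 active means percent inhibition above 40 after rounding to a whole number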;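 further: rat C6 glioma host cells with rolipram phosphodiesterase inhibitor present; the protocol text gives 20 µM as final concentration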
# Target sequence (P43116 whole entry, looked up): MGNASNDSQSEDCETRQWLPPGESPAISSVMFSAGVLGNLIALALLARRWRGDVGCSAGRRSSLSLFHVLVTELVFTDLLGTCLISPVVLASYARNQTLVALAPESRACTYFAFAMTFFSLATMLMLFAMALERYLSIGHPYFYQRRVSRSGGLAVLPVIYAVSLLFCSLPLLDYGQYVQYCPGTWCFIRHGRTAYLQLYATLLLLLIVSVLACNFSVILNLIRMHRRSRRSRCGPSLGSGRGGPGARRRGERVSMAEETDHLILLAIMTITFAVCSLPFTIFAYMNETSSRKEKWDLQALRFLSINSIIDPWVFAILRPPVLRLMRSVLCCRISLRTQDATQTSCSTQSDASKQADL
# EP2 mod = EP2 receptor modulators, cAMP readout, primary screen, cell-based, HTRF cAMP, PGE2 stimulation; induction, % at 25 µM; hit rate 0.83% among 260,000; EP2-expressing cells, cAMP HTRF FRET, PGE2 co-stimulation;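 active means compounds whose cAMP rise, as percent of the full-agonist control response, exceeds 60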;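 further: rat C6 glioma line stably carrying human EP2 under a CMV promoter; the protocol text gives 20 µM as final concentration; 100% = response of wells given 1 µM PGE2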
# NPY1 pot ag = NPY-Y1 receptor potentiators or agonists, primary screen, cell-based; hit rate 0.37% among 220,000; AID 1304, 2008; Neuropeptide Y receptor type 1 (Homo sapiens), P25929; NPY-Y1 expressing cells, potentiator/agonist activation; activation, % at 3.6 µM; in the data active means activation above about 33%, passing the limit was not always enough;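 further: cells stimulated with NPY at EC10 then isoproterenol at EC100; 0% = low agonist plus stimulus and 100% = saturating agonist plus stimulus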
# NPY Y2 blocker = NPY-Y2 receptor antagonists, primary screen, cell-based; hit rate 0.99% among 140,000; Neuropeptide Y receptor type 2 (Homo sapiens), P49146; NPY-Y2 expressing cells, antagonist mode; inhibition, % at 2.7 µM; AID 793, 2007; in the data active means inhibition above about 17%;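 further: 0% = vehicle with agonist challenge and 100% = reference antagonist with challenge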
# Target sequence (P49146 whole entry, looked up): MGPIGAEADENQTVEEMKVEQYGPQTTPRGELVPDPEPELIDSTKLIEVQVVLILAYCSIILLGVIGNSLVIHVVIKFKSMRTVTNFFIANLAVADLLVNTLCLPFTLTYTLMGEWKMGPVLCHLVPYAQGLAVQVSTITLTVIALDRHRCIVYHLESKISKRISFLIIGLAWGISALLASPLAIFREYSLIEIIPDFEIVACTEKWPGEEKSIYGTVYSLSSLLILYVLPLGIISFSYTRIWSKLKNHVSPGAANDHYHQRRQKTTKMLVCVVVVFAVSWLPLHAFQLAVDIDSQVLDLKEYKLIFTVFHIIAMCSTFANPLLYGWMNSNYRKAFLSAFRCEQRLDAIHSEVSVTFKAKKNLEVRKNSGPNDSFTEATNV
# NPY-Y2 PAM-ag = NPY-Y2 potentiators or agonists, primary screen, cell-based. Neuropeptide Y receptor type 2 (Homo sapiens), P49146. activation, % at 3.6 µM. cells expressing NPY-Y2, potentiator/agonist read-out. hit rate 0.45% among 220,000; in the data active means activation above about 27%;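 further: cells stimulated with NPY near EC25 plus isoproterenol at EC100; 0% = vehicle plus submaximal agonist and 100% = vehicle plus saturating agonist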
# NPY-Y1 antag = NPY-Y1 receptor antagonists, primary screen, cell-based | Neuropeptide Y receptor type 1 (Homo sapiens), P25929 | HEK293-CNG Y1 cells, membrane potential fluorescence; NPY at EC95, then isoproterenol | inhibition, % at 3.6 µM | hit rate 1% among 200,000;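 active means inhibition above the campaign mean inhibition of all tested compounds plus 3 SD, cut at about 20% in these data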;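 further: 0% = DMSO wells given NPY plus isoproterenol and 100% = isoproterenol alone without NPY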
#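 Material: HEK293 cells co-expressing NPY Y1 receptor and cyclic-nucleotide gated channel. Timing: compound incubation 1 h at room temperature, readout 45 min post-stimulation. Signal: fluorescence, membrane potential probe.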
# NPY1 antag ctr = NPY-Y1 receptor antagonists, selectivity check, counter-screen for NPY-Y2 antagonist project, cell-based. shares compounds with NPY Y2 blocker. cell-based NPY-Y1 antagonism counterscreen. inhibition, % at 3.6 µM. hit rate 19% among 710. AID 1256, 2008; in the data active means inhibition above about 20%;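 further: cells challenged with NPY then isoproterenol with cAMP sensed through a CNG channel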
# NPY2 antag conf = NPY-Y2 receptor antagonists, retest of hits, confirmation, HEK293-CNG cells, membrane potential fluorescence, triplicate. inhibition, % at 2.8 µM. AID 1257, 2008. shares compounds with NPY Y2 blocker. hit rate 32% among 710. HEK293 NPY-Y2 CNG channel;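 active means mean inhibition of triplicate wells above the hit cutoff set in the primary screen, cut at about 17% in these data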;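 further: 0% = DMSO with NPY challenge and 100% = BIIE0246 high control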
# An asterisk follows results filed as active; x = no result given.
SMILES,PGE2 EP2 inh,EP2 mod,NPY1 pot ag,NPY Y2 blocker,NPY-Y2 PAM-ag,NPY-Y1 antag,NPY1 antag ctr,NPY2 antag conf
C=CCc1c(O)nc(SCC(=O)N(CC)CC)[nH]c1=O,8.7,-14.8,x,x,x,x,x,x
C/C(=N/NS(C)(=O)=O)c1ccc2ccccc2c1,8.1,8.7,-10.3,17.1*,-2.5,1.4,7.5,4.8
COc1ccc(C(=O)NCCc2nc(-c3ccncc3)n[nH]2)cc1,3.0,-33.1,x,x,x,x,x,x
C/C(CCC(=O)OC[C@H]1O[C@H](C#Cc2ccccc2)C=C[C@@H]1Oc1ccc(C)cc1)=N\O[C@@H](C)CN1CCCCc2nc(C)c(C)cc21,x,16.5,-15.1,21.6*,-17.3,4.3,9.0,8.6
COc1ccc(N(C(=O)c2csnn2)C(C(=O)NC(C)(C)C)c2ccccc2)cc1 (configuration not stated),6.3,22.5,x,x,x,x,x,x
Cc1nc2c(ccc3nc(NC(=O)c4ccc5c(c4)OCCO5)sc32)s1,26.6,-19.2,-11.5,3.0,4.8,3.6,x,x
O=C(Nc1nc(-c2cccs2)cs1)c1ccco1,0.5,-4.0,10.2,x,15.7,-3.3,x,x
Cc1ccc(C(=O)N(CCO)Cc2cc3c(C)ccc(C)c3[nH]c2=O)cc1,7.0,-12.4,x,x,x,x,x,x
Cc1ccc(NC(=O)NCc2ccc3c(c2)OCO3)c(C)c1,4.4,-6.6,10.6,x,-0.7,-2.4,x,x
Cc1c(C(=O)N2CCCCC2)sc(NC(=O)CCCOc2ccc(Cl)cc2Cl)c1C#N,6.2,-28.1,x,x,x,x,x,x
CC(=O)c1cc(CC=C(C)C)c(O)c(CC=C(C)C)c1O,x,-1.6,-12.7,24.5*,-5.8,9.3,9.4,15.2
CCC(C)(C)n1nnnc1C(c1ccccc1)N1CCN(C2CCCC2)CC1 (configuration not stated),11.7,12.4,-19.3,19.8*,8.1,8.2,5.2,11.7
COc1ccc(OC)c(NC(=O)c2sc3nc4c(C)cccc4cc3c2N)c1,13.1,-36.3,x,x,x,x,x,x
C=CCn1c(SC2CCOC2=O)nc2sc(C)c(C)c2c1=O (configuration not stated),10.2,23.1,-38.4,6.2,-13.2,8.3,x,x
CCOC(=O)c1ccccc1NC(=O)CSc1nnc(COc2ccccc2C)n1C,3.5,39.5,-16.8,18.6*,-17.4,14.4,17.5,11.1
CCCCc1nnc(NC(=O)C(C)Sc2nc(C)cc(=O)[nH]2)s1 (configuration not stated),7.2,0.9,-12.1,20.4*,-4.9,1.1,-1.1,0.8
O=C(NCc1cccnc1)c1ccc(-c2ccc(Cl)cc2)o1,13.1,-41.6,15.5,x,0.0,-1.8,x,x
CC1(C)Cc2c(O)c(SCC(=O)c3ccccc3)nc(N3CCOCC3)c2CO1,27.0,34.2,x,x,x,x,x,x
CCN(CC)S(=O)(=O)c1cc(C(=O)Oc2cccc(-c3cnc4ccccc4n3)c2)ccc1OC,19.6,-1.5,-48.0,20.3*,-0.1,13.9,31.1*,13.7
CCOC(=O)CC(NC(=O)C1c2ccccc2Oc2ccccc21)c1ccccc1Cl (configuration not stated),8.8,23.1,-21.3,17.7*,8.3,2.7,11.6,6.7
CN(C)CCCSc1nc(-c2ccccc2)nc2c1CCC2,5.4,2.9,-64.8,21.2*,-13.4,20.1,16.1,22.9*
COc1ccc(-c2ccnc(SCC(=O)c3ccc(Br)cc3)n2)cc1,4.7,14.6,6.0,20.6*,-0.2,5.2,42.3*,42.3*
Cc1cc2cccc(C)c2nc1SCC(=O)NC(C)(C)C,8.8,50.6,x,x,x,x,x,x
COCCCNC(NC(=O)c1ccc(Br)cc1)C(Cl)(Cl)Cl (configuration not stated),11.7,-6.7,59.4*,1.4,65.8*,-9.4,x,x
O=C(Nc1ncc(Cc2cc(Cl)ccc2Cl)s1)c1cc2ccccc2oc1=O,12.0,-2.4,x,x,x,x,x,x
SMILES,PGE2 EP2 inh,EP2 mod,NPY1 pot ag,NPY Y2 blocker,NPY-Y2 PAM-ag,NPY-Y1 antag,NPY1 antag ctr,NPY2 antag conf
CCOC(=O)Cn1nc(-c2ccccc2)c2cnc3ccc(C)cc3c21,x,-9.4,-34.5,24.3*,7.3,3.4,23.7*,18.6*
CCOc1ccc(N(CC(=O)NC(C)CC)S(=O)(=O)c2c(C)noc2C)cc1 (configuration not stated),16.1,-3.2,3.8,4.3,-4.2,4.7,x,x
O=C(OCc1nnc(-c2ccccc2)o1)c1ccc2c(c1)OCO2,9.8,-37.6,-20.8,19.6*,-33.0,10.8,18.0,15.6
COCCNC(=O)CSc1nc(-c2ccccc2)cc(C(F)(F)F)n1,5.6,-75.7,x,x,x,x,x,x
CCn1c(/C=C/Nc2ccccc2)[n+](CC)c2cc(Cl)c(Cl)cc21,4.5,-10.9,0.0,34.6*,4.4,7.7,13.3,14.8
CCOc1ccc2[nH]c(=O)c(C(c3nnnn3CCOC)N3CCN(c4ccccc4)CC3)cc2c1 (configuration not stated),9.9,-18.1,x,x,x,x,x,x
O=C(c1ccco1)N(CCC(c1ccccc1)c1ccco1)Cc1ccccc1 (configuration not stated),7.4,47.8,3.4,18.4*,1.9,15.5,4.4,6.8
Cc1cccc(-c2nnc3sc(-c4ccccc4C)nn23)c1,4.8,0.4,-39.7,18.6*,-9.3,7.5,7.1,13.4
CC(C)NC(=O)CSc1nc2ccccc2n1-c1ccccc1,5.3,23.2,-5.1,4.4,22.3,1.9,x,x
COCCNC(=O)Cn1cc(/C=C2\C(=O)NC(=O)N(c3ccc(C)cc3)C2=O)c2ccccc21,13.0,-20.9,x,x,x,x,x,x
COc1ccc(C(=O)N2CCCC(c3nc4c(nnn4Cc4ccccc4)c(=O)[nH]3)C2)c(OC)c1 (configuration not stated),6.4,4.9,x,x,x,x,x,x
CCOC(=O)c1c(N)nn(C(=O)c2ccccc2F)c1-c1ccc(OC)cc1,1.0,38.7,-1.1,x,-12.7,-3.2,x,x
Oc1ccccc1CNc1ccc(Br)cn1,3.4,-4.0,8.2,150.8*,12.3,6.1,25.7*,51.8*
Cc1ccc(-c2cc(C(=O)NCc3ccc4c(c3)OCO4)no2)cc1,8.2,-6.7,-40.9,17.6*,-12.3,17.4,14.2,10.4
COc1c(OC)c(O)c2c(=O)c(O)c(-c3ccccc3)oc2c1OC,18.1,-6.8,0.1,x,-19.8,-1.2,x,x
COC(=O)C1=C(C)NC(C)=C(C(=O)OC)C1c1ccc(C(=O)OC)cc1,6.8,-42.2,x,x,x,x,x,x
O=c1oc2ccccc2c2c1nnn2C1CCN(Cc2ccccc2)CC1,73.7*,-90.7,x,x,x,x,x,x
N#C/C(=C\c1cn(Cc2ccc(F)cc2)c2ccccc12)C(=O)NCc1ccco1,11.1,14.3,-14.1,18.1*,2.6,-0.2,0.9,5.1
O=C(c1c(F)cccc1F)N1CCC(Cn2nc(-c3ccc(F)cc3)ccc2=O)CC1,x,-35.1,x,x,x,x,x,x
CC12CCC(C(=O)N(Cc3ccccc3)Cc3ccccc3)(OC1=O)C2(C)C (configuration not stated),17.9,61.2*,-37.3,17.8*,-30.8,19.2,15.6,14.5
